UBC13 inh: blocks human UBC13 polyubiquitin chain formation. P61088. TR-FRET. inhibition, % at 20 µM. 0.47% of 330,000 active; in the data active = inhibition above about 45%, passing the limit was not always enough
SR-BI DiI-HDL act: activators of SR-BI mediated HDL lipid uptake; CHO ldlA[mSR-BI] cells, DiI-HDL uptake fluorescence, 3 h; 100 = double the neutral-control signal; activation, % at 12.5 µM; 0.096% of 320,000 active;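 active = mean replicate activation of at least 60% and every replicate at or above 60%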;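 also: 0% = median plate neutral-control signal and 100% = twice that signal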
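material = CHO ldlA[mSR-BI] cells | medium = Ham's F12 with 0.5% BSA, HEPES 25 mM, pH 7.4 | reagent = fluorescent DiI-HDL, 10 µg/mL final | compound dosing = single-point compound dose | incubation = 3 h, 37 °C | measured by = bottom-read fluorescence, 550/595 nm | measure = HDL uptake via cellular fluorescence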
Neddyl block: blocks human cullin neddylation | inhibition, % at 25 µM | TR-FRET cullin neddylation, biochemical | 0.58% of 360,000 active | P61081+Q13564; in the data active = inhibition above about 36%
SR-BI DiI inh: mouse SR-BI HDL lipid transfer inhibition; ldlA[mSR-BI] CHO cells, DiI-HDL uptake fluorescence, 3 h; inhibition, % at 12.5 µM; AID 488896; 0.96% of 320,000 active; Q61009;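 active = mean replicate inhibition of at least 70% and a set share of replicates each scoring 70 or more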;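 also: 0% = median of neutral control wells and 100% = median of positive control wells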
Target sequence (Q61009 whole entry, looked up): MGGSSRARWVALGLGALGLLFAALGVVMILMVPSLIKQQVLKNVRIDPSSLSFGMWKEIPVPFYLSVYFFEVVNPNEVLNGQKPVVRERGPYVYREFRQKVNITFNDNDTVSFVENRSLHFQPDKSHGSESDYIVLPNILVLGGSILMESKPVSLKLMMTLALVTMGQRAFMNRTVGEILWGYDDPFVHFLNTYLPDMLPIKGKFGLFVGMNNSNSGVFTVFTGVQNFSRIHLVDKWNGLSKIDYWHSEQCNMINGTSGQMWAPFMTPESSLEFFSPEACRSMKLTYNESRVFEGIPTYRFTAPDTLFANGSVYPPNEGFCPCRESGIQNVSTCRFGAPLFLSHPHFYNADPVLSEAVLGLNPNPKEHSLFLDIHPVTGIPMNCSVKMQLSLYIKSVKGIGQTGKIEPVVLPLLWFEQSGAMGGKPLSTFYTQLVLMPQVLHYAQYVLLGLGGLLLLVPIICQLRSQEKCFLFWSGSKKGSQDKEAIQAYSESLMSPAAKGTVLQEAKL
* hit, by the source's call; / = no result given. Compounds with a hit are over-represented: about 1.9% of the library has one in this group of screens.

SMILES	UBC13 inh	SR-BI DiI-HDL act	Neddyl block	SR-BI DiI inh
COc1ccc(-c2cc(C(F)(F)F)n3nc(C(=O)Nc4c(C)n(C)n(-c5ccccc5)c4=O)c(Cl)c3n2)cc1	-4	-79	16	79*
CC(=O)Nc1ccc(C(=O)N/N=C/c2ccccc2OC(=O)c2ccc(Cl)cc2)cc1	6	-52	3	52
CCOc1ccc(NC(=S)NNC(=S)Nc2cccc(C(F)(F)F)c2)cc1	-29	-93	34	93*
CCCCN(CC)CCNC(=O)c1cc2c(=O)[nH]c3ccccc3c2s1	29	-88	/	88*
COc1ccccc1/C=N/N(C(C)=O)c1nc(-c2ccc(F)cc2)cs1	2	-82	14	82*
O=C(Nc1ccc(-c2csc(Nc3cccc(C(F)(F)F)c3)n2)cc1)c1ccccc1	1	-97	1	97*
O=C1CC2(CCN(S(=O)(=O)c3ccccc3F)CC2)Oc2ccccc21	5	18	24	-18
COc1cccc(/C=N\NC(=O)c2ccc(Cn3cc(Br)c([N+](=O)[O-])n3)o2)c1O	-40	-101	-38	101*
COc1cc(OC)c(C2=NOC(C(=O)N3CCCc4ccccc43)C2)cc1Cl (stereo not given)	-9	-81	-1	81*
CC1=C/C(=N\OS(=O)(=O)c2ccccc2)C(C(C)C)=CC1=O	/	-83	13	83*
O=C(NC1CCCCC1)C(c1ccc(O)cc1)N(C(=O)c1cnccn1)c1cccc(F)c1 (stereo not given)	0	-4	-5	4
Cc1ccc(-c2cc(-c3ccco3)c3c(N)c(C(=O)NN)oc3n2)cc1	-41	-78	8	78*
COc1ccc(/C=C/c2ccc(=O)n(Cc3ccccc3)n2)cc1	2	3	49*	-3
COc1ccc([N+](=O)[O-])cc1NC(=S)NC(NC(=O)C(c1ccccc1)c1ccccc1)C(Cl)(Cl)Cl (stereo not given)	-32	-87	-29	87*
COc1ccc(NC(=O)c2cc(-c3cc(F)ccc3OCC3CCCO3)n[nH]2)cc1OC (stereo not given)	/	/	8	/
O=C(Nc1ccccc1)c1ccc(-c2ccc([N+](=O)[O-])cc2)o1	-10	/	-16	/
COc1ccc2c(c1)c(=O)oc1c(C)c(OC(C)C(=O)N[C@@H](Cc3c[nH]c4ccc(O)cc34)C(=O)O)ccc12 (stereo not given in full)	-16	-13	47*	13
CCN(CC)CCCNC(=O)c1cc2c(=O)n(CC)c3ccccc3c2s1	42	-40	/	40
CCN1CCc2c(sc(NC(=O)c3ccc4ccccc4c3)c2C(N)=O)C1	17	-12	41*	12
Nc1cccc(-c2cccc3nncn23)c1	/	/	-10	/
Cc1ccc(-c2nn(-c3ccccc3)cc2/C=C(\C#N)c2cccc(C#N)c2)o1	-17	-67	37*	67
O=C(O)C1(Nc2ccc(Br)cc2)CCCC1	/	-11	-5	11
CCOC(=O)/C=C/C(=O)Nc1ccc(S(=O)(=O)Nc2nccs2)cc1	-2	-73	1	73*
OCC[C@@H]1C[C@H](O)[C@@H](O)[C@]2(OCc3ccc4ccccc4c32)O1	/	/	6	/
COc1cc2c(cc1NC(=S)Nc1cccc(C(F)(F)F)c1)oc1ccccc12	4	-75	13	75*
SMILES	UBC13 inh	SR-BI DiI-HDL act	Neddyl block	SR-BI DiI inh
COc1ccc(C)cc1NC(=O)C1CCN(C(=O)C2CC(=O)N(c3ccc(C)cc3)C2)CC1 (stereo not given)	0	-89	-1	89*
CCCN(C)C1CN(Cc2cn(Cc3ccc(OC)cc3)nn2)S(=O)(=O)C1 (stereo not given)	/	/	8	/
COc1cccc(NC(=O)c2cc(-c3ccco3)nc3ccccc23)c1	-8	-31	38*	31
Cc1ccc(NC(=O)CSCC(=O)N(CCC(C)C)c2c(N)n(Cc3ccccc3)c(=O)[nH]c2=O)cc1	-1	16	4	-16
O=C(COc1ccccc1)Nc1cccc(S(=O)(=O)N2CCCC2)c1	0	8	0	-8
COc1cccc(/C=C/C(=O)Nc2cccc(C(C)=O)c2)c1OC	-5	/	5	/
O=C(/C=C/c1ccc(OCc2ccccc2)c(OCc2ccccc2)c1)c1cccnc1	-8	-84	8	84*
Cc1nc(NC(=O)/C=C/c2ccco2)sc1C	-22	-8	9	8
CC1(c2nnnn2Cc2ccccc2)CCC(=O)N1CCc1ccccc1F (stereo not given)	/	/	1	/
COCCCNC(=O)Cn1c(=O)n(CC(=O)NCCc2ccc(OC)c(OC)c2)c(=O)c2sccc21	-2	/	-3	/
Cc1cc(-c2cc(-c3ccccc3)on2)nc(NC2CCCC2)n1	20	-81	35	81*
O=C(Nc1ccc(-n2cnnn2)cc1)c1cccc(S(=O)(=O)N2CCCC2)c1	-2	-17	-14	17
COc1c2c(cc3oc(=O)c4c5ccc(O)cc5oc4c13)OC(C)(C)CC2	28	-89	/	89*

Assay outcomes from PubChem.
